From ChEMBL document CHEMBL1800046, “Design, synthesis, and X-ray crystallographic studies of α-aryl substituted fosmidomycin analogues as inhibitors of Mycobacterium tuberculosis 1-deoxy-D-xylulose 5-phosphate reductoisomerase” (J Med Chem, 2011)

How the values were obtained:
[1] = Inhibition of Mycobacterium tuberculosis DXR-catalyzed NADPH-dependent rearrangement and reduction of DXP to form MEP measured every 5 secs for 500 secs by spectrophotometric analysis
[2] = tested on: Mycobacterium tuberculosis; test: Antibacterial activity against Mycobacterium tuberculosis H37Rv ATCC 27294 after 14 days by microplate alamar blue assay; type: functional; conditions: H37Rv ATCC 27294, 336 h
In short: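 Resazurin (Alamar blue) dye readout in 96-well format. Serially diluted compound added to a log-phase culture of M. tuberculosis H37Rv (ATCC 27294). MIC recorded in µg/ml.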

[3] = tested on: Mycobacterium tuberculosis; test: Inhibition of Mycobacterium tuberculosis DXR-catalyzed NADPH-dependent rearrangement and reduction of DXP to form MEP at 100 uM measured every 5 secs for 500 secs by spectrophotometric analysis
In short: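 Screened with inhibitor at 100 µM. Started by adding DXP, at 22 °C. A340 for NADPH read every 5 s over 500 s. Initial velocity from the linear slope, compared with the uninhibited reaction.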

| Compound | IC50 [1] [µM] | MIC [2] [mg/L] | inhibition [3] [%] |
| --- | --- | --- | --- |
| CCOP(=O)(OCC)C(CCN(O)C=O)c1ccc(Cl)c(Cl)c1 (racemic) | > 100 | – | – |
| CCOP(=O)(OCC)C(CCN(O)C(C)=O)c1ccc(Cl)c(Cl)c1 (racemic) | > 100 | – | – |
| CCOP(=O)(O)C(CCN(O)C=O)c1ccc(Cl)c(Cl)c1 (racemic) | 38 | – | – |
| CCOP(=O)(O)C(CCN(O)C(C)=O)c1ccc(Cl)c(Cl)c1 (racemic) | 22 | – | – |
| O=CN(O)CCC(c1ccccc1Br)P(=O)(O)O (racemic) | 5.6 | > 32 | 93 |
| CC(=O)N(O)CCC(c1ccccc1Br)P(=O)(O)O (racemic) | 210 | > 32 | 38 |
| CC(=O)N(O)CCC(c1ccccc1C#N)P(=O)(O)O (racemic) | – | > 32 | 30 |
| CC(=O)N(O)CCC(c1ccccc1-c1cccnc1)P(=O)(O)O (racemic) | – | > 32 | 20 |
| CCOP(=O)(O)C(CCNC(C)=O)c1ccccc1-c1cccnc1 (racemic) | – | > 32 | 20 |
| CC(=O)N(O)CCC(c1ccccc1-c1cccs1)P(=O)(O)O (racemic) | – | > 32 | 30 |
| CC(=O)N(O)CCC(c1ccccc1CO)P(=O)(O)O (racemic) | 465 | > 32 | 36 |
| CC(=O)N(O)CCC(c1ccccc1C)P(=O)(O)O (racemic) | 205 | > 32 | 55 |
| COCc1ccccc1C(CCN(O)C(C)=O)P(=O)(O)O (racemic) | – | > 32 | 30 |
| CC(=O)N(O)CCC(c1ccccc1CCO)P(=O)(O)O (racemic) | 150 | > 32 | 35 |
| CC(=O)N(O)CCC1c2ccccc2COP1(=O)O (racemic) | – | > 32 | 12 |
| CC(=O)N(O)CCC(c1ccccc1)P(=O)(O)O (racemic) | 7.4 | > 32 | 92 |
| O=CN(O)CCCP(=O)(O)O [FOSMIDOMYCIN] | 0.08 | – | – |
| CC(=O)N(O)CCCP(=O)(O)O [FR-900098] | 0.16 | – | – |
